Data taken from ChEMBL document CHEMBL1152227, “Structure-activity relationships of 1,4-dihydropyridines that act as enhancers of the vanilloid receptor 1 (TRPV1)” (Bioorg Med Chem, 2008).
Activity calls are given as the source filed them. No cut-off for these calls is given here.

How the values were obtained:
[1] = molecular target: T1, Transient receptor potential cation channel subfamily V member 1 (Homo sapiens, UniProt Q8NER1); test: Agonist-enhancing activity in epsilon-epitope tagged TRPV1 receptor expressed in mouse NIH3T3 cells assessed as capsaicin-induced 45Ca2+ influx at 100 uM by microplate liquid scintillation counter relative to capsaicin alone; assay type: functional, cell-based
Outline: (§1)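 Stable ε-tagged TRPV1 NIH3T3 cells. Uptake with capsaicin 2 µM, 10 min at 20°C, 0.5 µCi/well 45Ca2+ in Tris-HBSS pH 7.5. Compound up to 100 µM, 2% DMSO, from 5 mM stocks, duplicate wells per concentration. Data normalized to capsaicin-only wells (100%). Variable-slope fit gave EC50 and ΔEmax; compounds too weak to fit were given ΔEmax at the top concentration.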

[2] = molecular target: T1, Transient receptor potential cation channel subfamily V member 1; test: Agonist activity at epsilon-epitope tagged TRPV1 receptor expressed in mouse NIH3T3 cells assessed as effect on 45Ca2+ influx by microplate liquid scintillation counter; assay type: functional, cell-based
Outline: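 NIH3T3 cells stably expressing ε-tagged TRPV1 were seeded the day before and grown at 35°C. Test compound given without capsaicin, top concentration 100 µM, 2% DMSO. 45Ca2+ uptake run 10 min at 20°C in Tris-HBSS (pH 7.5) with ascorbate, 10 µM Ca2+ and 0.8 mM Mg2+. Cells were washed, lysed in RIPA and counted by scintillation.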

[3] = molecular target: Transient receptor potential cation channel subfamily V member 1 (Rattus norvegicus) (UniProt O35433); test: Agonist activity at TRPV1 receptor in E15 rat primary dorsal root ganglion cells assessed as effect on 45Ca2+ influx by microplate liquid scintillation counter; assay type: functional, tissue-based
Outline: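 DRGs from E15 rat embryos, enzymatically dissociated, grown 5–6 days at 35°C. Test compound given without capsaicin. 45Ca2+ uptake run 10 min at 20°C in Tris-buffered (pH 7.5) HBSS with 1 mM ascorbate, 10 µM CaCl2 and 0.8 mM MgCl2, with 0.5 µCi/well tracer. Cells were washed, lysed in RIPA and counted by scintillation.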

[4] = molecular target: T2, Adenosine receptor A3 (Rattus norvegicus) (UniProt P28647); test: Binding affinity to rat adenosine A3 receptor
T2 sequence (whole entry): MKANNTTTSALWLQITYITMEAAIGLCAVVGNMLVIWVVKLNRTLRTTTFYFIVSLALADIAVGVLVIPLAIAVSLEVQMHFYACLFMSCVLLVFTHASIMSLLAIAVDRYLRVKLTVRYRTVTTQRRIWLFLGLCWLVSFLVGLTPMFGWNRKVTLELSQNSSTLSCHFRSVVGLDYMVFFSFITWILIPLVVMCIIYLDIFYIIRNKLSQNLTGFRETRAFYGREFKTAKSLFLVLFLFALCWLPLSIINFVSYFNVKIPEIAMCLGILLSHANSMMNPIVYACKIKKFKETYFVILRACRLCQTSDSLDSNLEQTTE

[5] = molecular target: T1, Transient receptor potential cation channel subfamily V member 1; test: Agonist-enhancing activity in epsilon-epitope tagged TRPV1 receptor expressed in mouse NIH3T3 cells assessed as capsaicin-induced 45Ca2+ influx by microplate liquid scintillation counter; assay type: functional, cell-based; outline: as §1
[6] = molecular target: Transient receptor potential cation channel subfamily V member 1 (Rattus norvegicus) (UniProt O35433); test: Agonist-enhancing activity at TRPV1 receptor in E15 rat primary dorsal root ganglion cells assessed as capsaicin-induced 45Ca2+ influx by microplate liquid scintillation counter relative to capsaicin alone; assay type: functional, tissue-based
Outline: (§2)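 E15 rat DRG cultures grown 5–6 days at 35°C. Uptake with capsaicin ~0.5 µM, 10 min at 20°C, 0.5 µCi/well 45Ca2+ in Tris-HBSS pH 7.5. Compound up to 50 µM, 0.2% DMSO, from 25 mM stocks. Counts normalized to in-plate capsaicin-only wells (100%, 4 wells). Variable-slope sigmoid fit gave EC50, Hill slope and ΔEmax.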

[7] = molecular target: Transient receptor potential cation channel subfamily V member 1 (Rattus norvegicus) (UniProt O35433); test: Agonist-enhancing activity at TRPV1 receptor in E15 rat primary dorsal root ganglion cells assessed as capsaicin-induced 45Ca2+ influx by microplate liquid scintillation counter; assay type: functional, tissue-based; outline: as §2
[8] = molecular target: T3, Adenosine receptor A3 (Homo sapiens, UniProt P0DMS8); test: Binding affinity to human adenosine A3 receptor
T3 sequence (P0DMS8 whole entry): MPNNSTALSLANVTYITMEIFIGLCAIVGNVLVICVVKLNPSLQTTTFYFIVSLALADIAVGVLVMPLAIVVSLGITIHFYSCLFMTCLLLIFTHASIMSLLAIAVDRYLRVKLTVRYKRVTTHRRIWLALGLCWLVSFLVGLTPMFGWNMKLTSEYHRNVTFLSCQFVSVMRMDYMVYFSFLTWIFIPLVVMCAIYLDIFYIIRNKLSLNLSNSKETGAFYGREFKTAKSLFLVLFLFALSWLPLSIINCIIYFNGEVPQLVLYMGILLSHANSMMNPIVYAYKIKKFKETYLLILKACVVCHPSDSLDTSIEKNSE

[9] = molecular target: Transient receptor potential cation channel subfamily V member 1 (Rattus norvegicus) (UniProt O35433); test: Agonist-enhancing activity at TRPV1 receptor in E15 rat primary dorsal root ganglion cells assessed as increase in intracellular calcium levels at 10 uM by Fura-4F AM based fluorimetric method relative to capsaicin alone; assay type: functional, tissue-based
Outline: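 E15 rat DRG neurons on poly-ornithine/laminin coverslips, cultured 4–6 days. Loaded with 2.5 µM Fura-4F AM for 20 min at room temperature and perfused at 0.5 mL/min in pH 7.4 HEPES saline with ascorbate. Exposed 30 s to 200 nM capsaicin ± 10 µM compound, DMSO 0.04% in controls. 340/380 ratio read at 0.5 Hz and normalized to the 2-min baseline. Peak taken as the mean of 10 points, 3 coverslips per condition.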

T1 sequence (Q8NER1 whole entry): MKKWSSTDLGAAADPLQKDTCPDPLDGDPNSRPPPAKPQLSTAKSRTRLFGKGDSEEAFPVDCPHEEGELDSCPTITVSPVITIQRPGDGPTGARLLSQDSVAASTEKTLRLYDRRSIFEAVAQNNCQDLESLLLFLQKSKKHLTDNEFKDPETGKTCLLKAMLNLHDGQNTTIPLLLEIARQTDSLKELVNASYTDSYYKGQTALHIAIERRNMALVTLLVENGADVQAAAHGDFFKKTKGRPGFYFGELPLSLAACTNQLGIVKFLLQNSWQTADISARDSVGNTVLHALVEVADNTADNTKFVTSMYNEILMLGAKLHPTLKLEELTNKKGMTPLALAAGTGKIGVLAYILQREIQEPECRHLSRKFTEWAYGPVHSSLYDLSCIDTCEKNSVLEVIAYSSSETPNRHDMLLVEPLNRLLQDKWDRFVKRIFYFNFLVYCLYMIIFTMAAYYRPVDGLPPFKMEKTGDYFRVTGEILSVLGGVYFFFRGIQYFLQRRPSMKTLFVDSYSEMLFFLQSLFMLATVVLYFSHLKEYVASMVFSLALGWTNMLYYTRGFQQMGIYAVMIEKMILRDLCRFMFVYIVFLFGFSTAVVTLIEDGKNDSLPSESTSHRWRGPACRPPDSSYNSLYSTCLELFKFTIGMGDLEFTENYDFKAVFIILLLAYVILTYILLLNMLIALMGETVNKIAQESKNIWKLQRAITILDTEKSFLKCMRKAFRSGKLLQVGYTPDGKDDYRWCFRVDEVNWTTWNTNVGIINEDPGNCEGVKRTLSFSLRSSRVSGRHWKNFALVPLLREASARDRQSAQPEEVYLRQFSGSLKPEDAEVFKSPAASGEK
Transient receptor potential cation channel subfamily V member 1 (Rattus norvegicus), sequence (O35433 whole entry, the tested form may be a part): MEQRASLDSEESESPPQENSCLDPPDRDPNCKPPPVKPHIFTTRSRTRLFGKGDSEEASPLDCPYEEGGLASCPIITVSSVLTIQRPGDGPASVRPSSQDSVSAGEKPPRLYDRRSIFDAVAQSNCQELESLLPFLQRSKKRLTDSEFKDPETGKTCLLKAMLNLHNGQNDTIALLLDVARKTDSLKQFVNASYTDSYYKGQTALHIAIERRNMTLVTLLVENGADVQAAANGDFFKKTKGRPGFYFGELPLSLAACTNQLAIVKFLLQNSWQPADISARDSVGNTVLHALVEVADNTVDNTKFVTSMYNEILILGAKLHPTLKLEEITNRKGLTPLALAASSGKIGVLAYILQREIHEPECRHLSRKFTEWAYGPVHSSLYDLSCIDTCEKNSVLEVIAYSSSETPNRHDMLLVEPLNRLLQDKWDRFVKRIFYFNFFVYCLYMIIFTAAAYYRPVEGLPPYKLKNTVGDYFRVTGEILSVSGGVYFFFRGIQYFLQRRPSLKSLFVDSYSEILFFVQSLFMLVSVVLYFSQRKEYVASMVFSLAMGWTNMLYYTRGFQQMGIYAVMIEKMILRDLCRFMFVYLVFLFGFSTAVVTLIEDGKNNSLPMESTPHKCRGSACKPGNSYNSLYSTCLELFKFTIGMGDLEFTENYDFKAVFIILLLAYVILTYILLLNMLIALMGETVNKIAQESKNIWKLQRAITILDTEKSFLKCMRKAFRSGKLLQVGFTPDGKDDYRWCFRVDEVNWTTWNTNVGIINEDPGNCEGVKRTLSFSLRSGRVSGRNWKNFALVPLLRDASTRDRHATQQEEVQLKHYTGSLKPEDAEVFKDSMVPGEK

Row | Structure (SMILES) | Emax [1] [%] | Activity [2] | Activity [3] | Activity [4] | EC50 [5] [µM] | Emax [6] [%] | Activity [5] | Activity [7] | Ki [8] [µM] | Activity [9] [%]
1 | CCOC(=O)C1=C(c2ccccc2)N=C(C)/C(=C(/O)OCC)C1CC (stereo unspecified) | 383 | inactive | inactive | inactive | – | – | – | – | – | –
2 | CO/C(O)=C1\C(C)=NC(C)=C([N+](=O)[O-])[C@H]1c1ccccc1C(F)(F)F | – | – | – | – | – | – | inactive | inactive | – | –
3 | CCOC(=O)C1=C(c2ccccc2)N=C(C)/C(=C(/O)OCC)C1C(OC)OC (stereo unspecified) | 114 | inactive | inactive | inactive | – | – | – | – | 15.3 | –
4 | CCOC(=O)C1=C(C)NC(c2cccc(F)c2)=C(C(=O)OCC)C1CC (racemic) | 403 | inactive | inactive | – | 26.7 | 206 | – | – | – | –
5 | CCOC(=O)C1=C(c2ccccc2)N=C(CC)/C(=C(/O)SCC)C1CC (stereo unspecified) | 257 | inactive | inactive | inactive | – | – | – | – | – | –
6 | CCCC1C(C(=O)OCC)=C(c2ccccc2)N=C(C)/C1=C(/O)SCC (stereo unspecified) | 364 | inactive | inactive | inactive | 22.4 | 318 | – | – | – | –
7 | CCCC1C(C(=O)SCC)=C(C)NC(c2cccc(Cl)c2)=C1C(=O)OCC (racemic) | 177 | inactive | inactive | – | – | – | – | – | – | –
8 | CCCC1=NC(c2ccccc2)=C(C(=O)OCC)C(CC)/C1=C(\O)SCC (stereo unspecified) | 148 | inactive | inactive | inactive | – | – | – | – | 2.09 | –
9 | COC(=O)C1=C(C)NC(C)=C(C(=O)OCCN(C)Cc2ccccc2)C1c1cccc([N+](=O)[O-])c1 (stereo unspecified) | – | – | – | – | – | – | inactive | inactive | – | –
10 | CCOC(=O)C1=C(c2ccccc2)N=C(C)/C(=C(/O)SCCOC)C1CC (stereo unspecified) | 626 | inactive | inactive | inactive | 21.3 | – | – | – | 4.58 | 13
11 | CCOC(=O)C1=C(c2ccccc2)N=C(C)/C(=C(/O)SCC)C1CC (stereo unspecified) | 435 | inactive | inactive | inactive | 28.1 | – | – | – | – | –
12 | CCOC(=O)C1=C(C)NC(c2cccc(Cl)c2)=C(C(=O)OCC)C1CC (racemic) | 347 | inactive | inactive | – | 17.1 | 259 | – | – | – | –
13 | CCOC(=O)C1=C(c2ccc(F)cc2)NC(C)=C(C(=O)SCC)C1C1CC1 (racemic) | 175 | inactive | inactive | – | – | – | – | – | – | –
14 | CCOC(=O)C1=C(C2CCCCC2)NC(C)=C(C(=O)SCC)C1CC (racemic) | 87 | inactive | inactive | – | – | – | – | – | – | –

The remaining lines, values ahead:

Row | Emax [1] [%] | Activity [2] | Activity [3] | Activity [4] | EC50 [5] [µM] | Emax [6] [%] | Activity [5] | Activity [7] | Ki [8] [µM] | Activity [9] [%] | Structure (SMILES)
15 | 194 | inactive | inactive | – | – | – | – | – | – | – | CCOC(=O)C1=C(c2cccc(Cl)c2)NC(C)=C(C(=O)SCCc2ccccc2)C1CC (racemic)
16 | 372 | inactive | inactive | – | 29.2 | 175 | – | – | – | – | CCOC(=O)C1=C(C)NC(c2ccc(F)cc2)=C(C(=O)OCC)C1CC (racemic)
17 | 98 | inactive | inactive | – | – | – | – | – | – | – | CCOC(=O)C1=C(c2ccc([N+](=O)[O-])cc2)NC(C)=C(C(=O)SCc2ccccc2)C1CC (racemic)
18 | 129 | inactive | inactive | – | – | – | – | – | – | – | CCOC(=O)C1=C(c2ccc(C#N)cc2)NC(C)=C(C(=O)SCC)C1CC (racemic)
19 | 124 | inactive | inactive | – | – | – | – | – | – | – | CCOC(=O)C1=C(c2ccccc2F)NC(C)=C(C(=O)SC(C)C)C1CC (racemic)
20 | 117 | inactive | inactive | – | – | – | – | – | – | – | CCOC(=O)C1=C(c2ccccc2F)NC(C)=C(C(=O)SCCc2ccccc2)C1CC (racemic)
21 | 123 | inactive | inactive | – | – | – | – | – | – | – | CCOC(=O)C1=C(c2ccccc2F)NC(C)=C(C(=O)SCc2ccccc2)C1CC (racemic)
22 | 116 | inactive | inactive | – | – | – | – | – | – | – | CCOC(=O)C1=C(c2ccc3ccccc3c2)NC(C)=C(C(=O)SCC)C1CC (racemic)
23 | 360 | inactive | inactive | – | 27.6 | 231 | – | – | – | – | CCCC1C(C(=O)SCCc2ccccc2)=C(C)NC(c2ccccc2)=C1C(=O)OCC (racemic)
24 | 101 | inactive | inactive | – | – | 117 | – | – | – | – | CCOC(=O)C1=C(c2ccc([N+](=O)[O-])cc2)NC(C)=C(C(=O)SCCc2ccccc2)C1CC (racemic)
25 | 232 | inactive | inactive | – | 51.6 | 148 | – | – | – | – | CCOC(=O)C1=C(c2ccc(F)cc2)NC(C)=C(C(=O)SCCc2ccccc2)C1CC (racemic)
26 | 198 | inactive | inactive | – | – | – | – | – | – | – | CCOC(=O)C1=C(c2ccccc2F)NC(C)=C(C(=O)SCC)C1CC (racemic)
27 | 409 | inactive | inactive | – | 28.4 | – | – | – | – | – | CCOC(=O)C1=C(c2ccc(F)cc2)NC(C)=C(C(=O)SCC)C1CC (racemic)
28 | 446 | inactive | inactive | – | 21.8 | 198 | – | – | – | – | CCOC(=O)C1=C(c2cccc(F)c2)NC(C)=C(C(=O)SCC)C1CC (racemic)
